ChEMBL document CHEMBL3351347, “Eight pairs of epimeric triterpenoids involving a characteristic spiro-E/F ring from Abies faxoniana” (J Nat Prod, 2015)
Calls of active or inactive are those of the source. No cut-off for these calls is given here.

Legend:
HepG2 = assay: Cytotoxicity against human HepG2 cells after 24 hrs by MTT assay; format: functional, cell-based; details: HepG2, 24 h
How it was run: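 Cells grown in DMEM with 10% FBS, penicillin/streptomycin at 37 °C, 5% CO2. MTT (5 mg/mL solution) added for 2−4 h at 37 °C, formazan dissolved in DMSO, absorbance read at 570 nm. Viability = mean OD of treated wells / DMSO-control OD; IC50 from viability.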

[1] = Cytotoxicity against human HuH7 cells after 24 hrs by MTT assay; format: functional, cell-based; details: Huh-7, 24 h
How it was run: (§1)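 Cells grown in DMEM with 10% FBS, penicillin/streptomycin at 37 °C, 5% CO2. […] MTT (5 mg/mL solution) added for 2−4 h at 37 °C, formazan dissolved in DMSO, absorbance read at 570 nm. Viability = mean OD of treated wells / DMSO-control OD; IC50 from viability.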

SMMC-7721 = assay: Cytotoxicity against human SMMC7721 cells after 24 hrs by MTT assay; format: functional, cell-based; details: SMMC-7721, 24 h; how it was run: as §1
[2] = Cytotoxicity against human QSG7701 cells after 24 hrs by MTT assay; format: cell-based; details: QSG7701, 24 h; how it was run: as §1
Huh-7 [3] = assay: Induction of cell cycle arrest in human HuH7 cells assessed as increase in accumulation at G2/M phase at 5 to 20 uM after 24 hrs by propidium iodide staining based flow cytometry; format: functional
How it was run: (§2)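 Huh7 exposed 24 h to 5, 10, 20 μM. Cells washed in PBS with 2% FBS, then 3 × 10^5 cells/mL fixed overnight in cold absolute EtOH at 4 °C. After two PBS washes, stained with PI solution (3.8 mM sodium citrate, 20 μg/mL PI in PBS) plus RNase A, 30 min at room temperature in the dark. DNA content read by flow cytometry; means ± SEM, three independent experiments.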

Huh-7 [4] = assay: Induction of cell cycle arrest in human HuH7 cells assessed as reduction in accumulation at G0/G1 phase at 5 to 20 uM after 24 hrs by propidium iodide staining based flow cytometry; format: functional; how it was run: as §2
Huh-7 [5] = assay: Induction of cell cycle arrest in human HuH7 cells assessed as reduction in accumulation at S phase at 5 to 20 uM after 24 hrs by propidium iodide staining based flow cytometry; format: functional; how it was run: as §2
Huh-7 [6] = assay: Induction of apoptosis in human HuH7 cells at 5 to 20 uM after 24 hrs by annexin V-FITC and propidium iodide double staining based flow cytometry; format: functional, cell-based
How it was run: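 Huh7 exposed 24 h to 5, 10, 20 μM, then collected, PBS-washed and resuspended in binding buffer with annexin V-FITC (10 μg/mL) for 10 min in the dark. PI (20 μg/mL) added, samples read by flow cytometry immediately. Means ± SEM, three independent experiments.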

Huh-7 [7] = assay: Induction of intracellular ROS production in human HuH7 cells at 5 to 20 uM after 24 hrs by carboxy-H2DCFDA staining based flow cytometry; format: functional, cell-based
How it was run: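 Huh7 exposed 24 h to 5, 10, 20 μM, harvested, PBS-washed, then loaded in DMEM with 10 μM carboxy-H2DCFDA for 30 min at 37 °C. Washed again; fluorescence measured by flow cytometry as an index of intracellular ROS.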

Huh-7 [8] = assay: Induction of intracellular ROS production in human HuH7 cells at 20 uM pre-treated with 10 mM ROS scavenger NAC measured after 24 hrs post dose by carboxy-H2DCFDA staining based flow cytometry

| SMILES | IC50 (HepG2) [µM] | IC50 [1] [µM] | IC50 (SMMC-7721) [µM] | IC50 [2] [µM] | Activity (Huh-7 [3]) | Activity (Huh-7 [4]) | Activity (Huh-7 [5]) | Activity (Huh-7 [6]) | Activity (Huh-7 [7]) | Activity (Huh-7 [8]) |
| --- | --- | --- | --- | --- | --- | --- | --- | --- | --- | --- |
| C[C@H](CC(=O)C[C@@H](C)[C@]1(C)CC=C2C3=CC[C@H]4C(C)(C)[C@H](O)CC[C@]4(C)[C@@H]3CC[C@]21C)C(=O)O | > 50 | > 50 | > 50 | 42.4 | – | – | – | – | – | – |
| C[C@@H]1C[C@]2(C[C@@H](C)[C@@]3(CC[C@@]4(C)[C@H]5CC[C@H]6C(C)(C)[C@H](O)CC[C@@]67C[C@]57CC[C@@]43C)O2)OC1=O | 21.1 | 16 | 25.2 | > 50 | – | – | – | – | – | – |
| C[C@@H]1C[C@]2(C[C@@H](C)[C@@]3(CC[C@@]4(C)C5=CC[C@H]6C(C)(C)[C@H](O)CC[C@]6(C)[C@@H]5CC[C@@]43C)O2)OC1=O | > 50 | 16.4 | 19.1 | 17.6 | – | – | – | – | – | – |
| C[C@@H]1C[C@]2(C[C@@H](C)[C@@]3(CC[C@]4(C)[C@]3(C)CC[C@@]35O[C@@]43[C@@H](OC(=O)Cc3ccccc3)C[C@H]3C(C)(C)C(=O)CC[C@@]35C)O2)OC1=O | > 50 | > 50 | > 50 | > 50 | – | – | – | – | – | – |
| C[C@@H]1C[C@@]2(C[C@@H](C)[C@@]3(CC[C@@]4(C)C5=C(C(=O)C[C@@]43C)[C@@]3(C)CCC(=O)C(C)(C)[C@@H]3CC5)O2)OC1=O | 31.2 | > 50 | > 50 | 26.8 | – | – | – | – | – | – |
| C[C@@H]1C[C@@H](C[C@@H](C)[C@@]2(O)CC[C@@]3(C)C4=C(CC[C@@]32C)[C@@]2(C)CCC(=O)C(C)(C)[C@@H]2CC4)OC1=O | > 50 | 40.1 | 34.6 | 37 | – | – | – | – | – | – |
| C[C@@H]1C[C@]2(C[C@@H](C)[C@@]3(CC[C@@]4(C)C5=CC[C@H]6C(C)(C)C(=O)CC[C@]6(C)[C@@H]5CC[C@@]43C)O2)OC1=O | 14.1 | 13.5 | 20.7 | 15.5 | – | – | – | – | – | – |
| C[C@@H]1C[C@@]2(C[C@@H](C)[C@@]3(CC[C@@]4(C)[C@H]5CC[C@H]6C(C)(C)C(=O)CC[C@]6(C)[C@@H]5CC[C@@]43C)O2)OC1=O | > 50 | 18.4 | 28.3 | > 50 | – | – | – | – | – | – |
| C[C@@H]1C[C@@]2(C[C@@H](C)[C@@]3(CC[C@@]4(C)C5=CC[C@H]6C(C)(C)C(=O)CC[C@]6(C)[C@@H]5CC[C@@]43C)O2)OC1=O | 14.1 | 13.5 | 20.7 | 15.5 | – | – | – | – | – | – |
| C[C@@H]1C[C@@]2(C[C@@H](C)[C@@]3(CC[C@@]4(C)C5=CC[C@H]6C(C)(C)[C@H](O)CC[C@]6(C)[C@@H]5CC[C@@]43C)O2)OC1=O | > 50 | 16.4 | 19.1 | 17.6 | – | – | – | – | – | – |
| CC(=O)O[C@@H]1CC[C@]23C[C@@]24CC[C@@]2(C)[C@@](C)(CC[C@]25O[C@@]2(C[C@@H](C)C(=O)O2)C[C@H]5C)[C@H]4CC[C@H]3C1(C)C | 9.8 | 7.5 | 10.7 | > 50 | Active | Active | Active | Dose-dependent effect | Active | inactive |
| C[C@@H]1C[C@@]2(C[C@@H](C)[C@@]3(CC[C@@]4(C)[C@H]5CC[C@H]6C(C)(C)[C@H](O)CC[C@@]67C[C@]57CC[C@@]43C)O2)OC1=O | 21.1 | 16 | 25.2 | > 50 | – | – | – | – | – | – |
| C[C@@H]1C[C@]2(C[C@@H](C)[C@@]3(CC[C@@]4(C)C(=O)[C@@]5(CC[C@@]43C)[C@@H](O)C[C@H]3C(C)(C)C(=O)CC[C@@]35C)O2)OC1=O | 15.4 | 12.3 | 10.1 | 8.2 | – | – | – | – | – | – |
| C[C@@H]1C[C@]2(C[C@@H](C)[C@@]3(CC[C@@]4(C)C5=C(C(=O)C[C@@]43C)[C@@]3(C)CCC(=O)C(C)(C)[C@@H]3CC5)O2)OC1=O | 31.2 | > 50 | > 50 | 26.8 | – | – | – | – | – | – |
| C/C(=C/CC[C@@H](C)[C@H]1CC[C@@]2(C)C3=CC[C@H]4C(C)(C)C(=O)CC[C@]4(C)[C@@H]3CC[C@]12C)C(=O)O | 24 | > 50 | > 50 | > 50 | – | – | – | – | – | – |
| COc1cccc2c1C(=O)c1c(O)c3c(c(O)c1C2=O)C[C@@](O)(C(=O)CO)C[C@@H]3O[C@H]1C[C@H](N)[C@H](O)[C@H](C)O1 [DOXORUBICIN] | – | 0.7 | 0.3 | 2.9 | – | – | – | – | – | – |
| C[C@@H]1C[C@]2(C[C@@H](C)[C@@]3(CC[C@@]4(C)[C@H]5CC[C@H]6C(C)(C)C(=O)CC[C@]6(C)[C@@H]5CC[C@@]43C)O2)OC1=O | > 50 | 18.4 | 28.3 | > 50 | – | – | – | – | – | – |
| C[C@@H]1C[C@@]2(C[C@@H](C)[C@@]3(CC[C@]4(C)[C@]3(C)CC[C@@]35O[C@@]43[C@@H](OC(=O)Cc3ccccc3)C[C@H]3C(C)(C)C(=O)CC[C@@]35C)O2)OC1=O | > 50 | > 50 | > 50 | > 50 | – | – | – | – | – | – |
| CC1=CC(O)(C[C@@H](C)C2=CC[C@@]3(C)C4=C(CC[C@]23C)[C@@]2(C)CCC(=O)C(C)(C)[C@@H]2CC4)OC1=O (some centres not stated) [NEOABIESLACTONE E] | 16.7 | 20.9 | 13.4 | 10.1 | – | – | – | – | – | – |
| CC(=O)O[C@@H]1CC[C@]23C[C@@]24CC[C@@]2(C)[C@@](C)(CC[C@]25O[C@]2(C[C@@H](C)C(=O)O2)C[C@H]5C)[C@H]4CC[C@H]3C1(C)C | 9.8 | 7.5 | 10.7 | > 50 | Active | Active | Active | Dose-dependent effect | Active | inactive |
| COC(=O)[C@H](C)CC(=O)C[C@@H](C)[C@]1(C)CC[C@@]2(C)C3=CC[C@H]4C(C)(C)[C@H](O)CC[C@]4(C)[C@@H]3CC=C21 | > 50 | > 50 | > 50 | > 50 | – | – | – | – | – | – |
| C/C(=C/CC[C@@H](C)[C@H]1CC[C@@]2(C)C3=CC[C@H]4C(C)(C)[C@@H](O)CC[C@]4(C)[C@@H]3CC[C@]12C)C(=O)O | > 50 | > 50 | > 50 | > 50 | – | – | – | – | – | – |
| CO[C@@H]1CC[C@@]2(C)[C@@H](C[C@H](O)[C@@]23CC[C@]2(C)[C@@H]([C@H](C)C[C@@H]4C=C(C)C(=O)O4)CC[C@@]2(C)C3=O)C1(C)C | 20.6 | 35.1 | > 50 | > 50 | – | – | – | – | – | – |
| C[C@@H]1C[C@@]2(C[C@@H](C)[C@@]3(CC[C@@]4(C)C(=O)[C@@]5(CC[C@@]43C)[C@@H](O)C[C@H]3C(C)(C)C(=O)CC[C@@]35C)O2)OC1=O | 15.4 | 12.3 | 10.1 | 8.2 | – | – | – | – | – | – |
